{"source": "paper PMC5815829", "about": "(Journal of the American Chemical Society, 2017)", "key": {"s10• H6:GFP: loop:s11": {"tested_on": "s10• H6:GFP: loop:s11", "test": "Displacement of bound s10 by excess s11", "type": "binding", "conditions": "excess s11 added to isolated complex; data not shown"}, "H6:GFP: loop:s11•s11": {"tested_on": "H6:GFP: loop:s11•s11", "conditions": "excess replacement peptide s11^222Q; cited from earlier work"}, "[1]": {"tested_on": "truly truncated H6:GFP: loop:s11", "test": "Spontaneous dark reassembly with s11", "type": "binding", "conditions": "4 μM protein, 20 μM s11, dark", "procedure,_shortened": "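Truncated protein made from intact GFP carrying a sacrificial loop: loop cut by proteolysis, then strand 11 stripped off in 6M Guanidinium-HCl. Protein separated from s11 peptide by size exclusion, refolded by rapid dilution into non-denaturing buffer, then thermally relaxed. 4 µM protein mixed with 20 µM s11 peptide without irradiation. Reassembly followed over time; second-order k reported in M-1s-1.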"}, "H6:GFP: loop:s11": {"tested_on": "H6:GFP: loop:s11", "conditions": "His-tag retained, cited from earlier work"}, "H6:s10:loop:GFP": {"tested_on": "H6:s10:loop:GFP", "conditions": "cited from earlier work"}, "s10• H6:s10:loop:GFP": {"tested_on": "s10• H6:s10:loop:GFP", "conditions": "dark; cited from earlier work"}}, "note": "“Also recorded” adds a separate entry of the source. Where two headings read alike, the source gives them in different places.", "data": [{"sequence": "HMVLLEFVTAA [s11]", "values": [{"measurement": "displacement of bound s10", "setting": "s10• H6:GFP: loop:s11", "result": "able to displace the bound s10, and light accelerates this process"}, {"measurement": "spontaneous off-rate of strand 11", "setting": "H6:GFP: loop:s11•s11", "result": "effectively zero"}, {"measurement": "rate constant k of spontaneous reassembly with s11 in the dark", "setting": "[1]", "result": "1.2 × 10^0 M^−1 s^−1"}, {"measurement": "binding of s11 in the dark", "setting": "H6:GFP: loop:s11; listed as native peptide", "result": "unable to displace the H6 slotted into this groove until it is vacated following light activation"}, {"measurement": "binding of s11 in the dark", "setting": "H6:GFP: loop:s11", "result": "unable to bind s11 in the dark; also recorded: does not rebind added synthetic strand 11 (s11) spontaneously in the dark"}]}, {"sequence": "NHYLSTQSVLS [s10]", "values": [{"measurement": "reassembly with s10 in the dark", "setting": "H6:s10:loop:GFP", "result": "readily reassembles"}, {"measurement": "spontaneous off-rate of strand 10", "setting": "s10• H6:s10:loop:GFP", "result": "very slow"}]}]}
